# Data: ChEMBL document CHEMBL4689842, “EUbOPEN Chemogenomics Library wave 1” (2021)
# Values joined by “and” are separate entries in the source; they are usually repeats but may differ in a detail not shown here. Equal entries are not always repeated.
# System: U2OS
# Test: Multiplex assay against U2OS
# Format: toxicity, cell-based
# Details: human
# Summary of the method: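 Per cents of healthy-nucleus cells form the tubulin, mitochondrial-mass and membrane-permeability phenotype values. Live cells were stained at seeding with Hoechst33342, BioTracker Green Microtubule Cytoskeleton Dye, MitoTracker Red and Annexin V Alexa Fluor 680. After compound addition they were imaged on a CQ1 microscope at 37°C and 5% CO2, and CellPathfinder machine-learning gating split them into Hoechst high-intensity objects or normal cells, normal cells into healthy, pyknosed or fragmented nuclei, and pyknosed cells into mitotic or apoptotic.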
# [1] = 12 h, 1 µM, compound concentration 1 uM, replicate 1
# [2] = 12 h, 1 µM, compound concentration 1 uM, replicate 2
# [3] = 12 h, 10 µM, compound concentration 10 uM, replicate 1
# [4] = 12 h, 10 µM, compound concentration 10 uM, replicate 2
# [5] = 24 h, 1 µM, compound concentration 1 uM, replicate 1
# [6] = 24 h, 1 µM, compound concentration 1 uM, replicate 2
# [7] = 24 h, 10 µM, compound concentration 10 uM, replicate 1
# [8] = 24 h, 10 µM, compound concentration 10 uM, replicate 2
# [9] = 48 h, 10 µM, compound concentration 10 uM, replicate 1
# [10] = 48 h, 10 µM, compound concentration 10 uM, replicate 2
# [11] = 48 h, 1 µM, compound concentration 1 uM, replicate 1
# [12] = 48 h, 1 µM, compound concentration 1 uM, replicate 2
smiles,measurement,setting,value
CCOC(=O)Nc1cc(-c2ccc(C)c(NS(C)(=O)=O)c2)nn2c(C)nnc12,Population Apoptotic (%),[1],83%
same,Population Fragmented Nuclei (%),[1],7%
same,Population Healthy Nuclei (%),[1],89%
same,Population Hoechst High Intensity Objects (%),[1],2%
same,Population Membrane Permeable-Phenotype (%),[1],9%
same,Population Mitochondria Different-Phenotype (%),[1],27%
same,Population Mitotic Cells (%),[1],16%
same,Population Normal (%),[1],97%
same,Population Pyknosed Nuclei (%),[1],3%
same,Population Tubulin-Different-Phenotype (%),[1],26%
same,Total Cell Count,[1],184
same,Population Apoptotic (%),[2],100%
same,Population Fragmented Nuclei (%),[2],11%
same,Population Healthy Nuclei (%),[2],88%
same,Population Hoechst High Intensity Objects (%),[2],11%
same,Population Membrane Permeable-Phenotype (%),[2],7%
same,Population Mitochondria Different-Phenotype (%),[2],31%
same,Population Mitotic Cells (%),[2],0%
same,Population Normal (%),[2],88%
same,Population Pyknosed Nuclei (%),[2],0%
same,Population Tubulin-Different-Phenotype (%),[2],47%
same,Total Cell Count,[2],152
same,Population Apoptotic (%),[3],36% and 50%
same,Population Fragmented Nuclei (%),[3],7% and 3%
same,Population Healthy Nuclei (%),[3],85% and 87%
same,Population Hoechst High Intensity Objects (%),[3],4% and 3%
same,Population Membrane Permeable-Phenotype (%),[3],2% and 7%
same,Population Mitotic Cells (%),[3],63% and 50%
same,Population Normal (%),[3],95% and 96%
same,Population Pyknosed Nuclei (%),[3],7% and 8%
same,Total Cell Count,[3],284 and 216
same,Population Fragmented Nuclei (%),[4],8% and 6%
same,Population Healthy Nuclei (%),[4],86% and 89%
same,Population Hoechst High Intensity Objects (%),[4],2% and 10%
same,Population Membrane Permeable-Phenotype (%),[4],0% and 6%
same,Population Mitochondria Different-Phenotype (%),[4],11% and 29%
same,Population Mitotic Cells (%),[4],60% and 100%
same,Population Normal (%),[4],97% and 89%
same,Population Pyknosed Nuclei (%),[4],5% and 3%
same,Population Tubulin-Different-Phenotype (%),[4],89% and 30%
same,Total Cell Count,[4],101 and 206
same,Population Apoptotic (%),[5],22%
same,Population Fragmented Nuclei (%),[5],7%
same,Population Healthy Nuclei (%),[5],88%
same,Population Hoechst High Intensity Objects (%),[5],2%
same,Population Mitochondria Different-Phenotype (%),[5],32%
same,Population Mitotic Cells (%),[5],77%
same,Population Normal (%),[5],97%
same,Population Pyknosed Nuclei (%),[5],3%
same,Population Tubulin-Different-Phenotype (%),[5],32%
same,Total Cell Count,[5],257
same,Population Apoptotic (%),[6],20%
same,Population Fragmented Nuclei (%),[6],9%
same,Population Healthy Nuclei (%),[6],84%
same,Population Hoechst High Intensity Objects (%),[6],7%
same,Population Membrane Permeable-Phenotype (%),[6],4%
same,Population Mitochondria Different-Phenotype (%),[6],34%
same,Population Mitotic Cells (%),[6],80%
same,Population Normal (%),[6],92%
same,Population Pyknosed Nuclei (%),[6],5%
same,Population Tubulin-Different-Phenotype (%),[6],59%
same,Total Cell Count,[6],195
same,Population Fragmented Nuclei (%),[7],5%
same,Population Healthy Nuclei (%),[7],87% and 93%
same,Population Hoechst High Intensity Objects (%),[7],3% and 1%
same,Population Membrane Permeable-Phenotype (%),[7],1% and 4%
same,Population Mitochondria Different-Phenotype (%),[7],11% and 18%
same,Population Mitotic Cells (%),[7],88% and 33%
same,Population Normal (%),[7],96% and 98%
same,Population Pyknosed Nuclei (%),[7],7% and 3%
same,Total Cell Count,[7],378 and 305
same,Population Apoptotic (%),[8],28% and 53%
same,Population Fragmented Nuclei (%),[8],3% and 7%
same,Population Healthy Nuclei (%),[8],90% and 86%
same,Population Hoechst High Intensity Objects (%),[8],2% and 9%
same,Population Membrane Permeable-Phenotype (%),[8],0% and 5%
same,Population Mitochondria Different-Phenotype (%),[8],16% and 30%
same,Population Mitotic Cells (%),[8],71% and 46%
same,Population Normal (%),[8],97% and 90%
same,Population Pyknosed Nuclei (%),[8],5% and 6%
same,Population Tubulin-Different-Phenotype (%),[8],96% and 35%
same,Total Cell Count,[8],137 and 273
same,Population Apoptotic (%),[9],36%
same,Population Fragmented Nuclei (%),[9],5%
same,Population Healthy Nuclei (%),[9],91%
same,Population Hoechst High Intensity Objects (%),[9],1%
same,Population Mitochondria Different-Phenotype (%),[9],10%
same,Population Mitotic Cells (%),[9],63%
same,Population Normal (%),[9],98%
same,Population Pyknosed Nuclei (%),[9],3%
same,Population Tubulin-Different-Phenotype (%),[9],98%
same,Total Cell Count,[9],662
same,Population Apoptotic (%),[10],17%
same,Population Fragmented Nuclei (%),[10],2%
same,Population Healthy Nuclei (%),[10],90%
same,Population Hoechst High Intensity Objects (%),[10],2%
same,Population Membrane Permeable-Phenotype (%),[10],0%
same,Population Mitochondria Different-Phenotype (%),[10],12%
same,Population Mitotic Cells (%),[10],82%
same,Population Normal (%),[10],97%
same,Population Pyknosed Nuclei (%),[10],6%
same,Population Tubulin-Different-Phenotype (%),[10],91%
same,Total Cell Count,[10],261
CCCSc1nc(N[C@@H]2C[C@H]2c2ccc(F)c(F)c2)c2nnn([C@@H]3C[C@H](OCCO)[C@@H](O)[C@H]3O)c2n1 [TICAGRELOR],Population Apoptotic (%),[1],23%
same,Population Fragmented Nuclei (%),[1],11%
same,Population Healthy Nuclei (%),[1],74%
same,Population Hoechst High Intensity Objects (%),[1],6%
same,Population Membrane Permeable-Phenotype (%),[1],4%
same,Population Mitochondria Different-Phenotype (%),[1],21%
same,Population Mitotic Cells (%),[1],76%
same,Population Normal (%),[1],93%
same,Population Pyknosed Nuclei (%),[1],14%
same,Population Tubulin-Different-Phenotype (%),[1],10%
same,Total Cell Count,[1],116
same,Population Apoptotic (%),[2],66%
same,Population Fragmented Nuclei (%),[2],1%
same,Population Healthy Nuclei (%),[2],93%
same,Population Hoechst High Intensity Objects (%),[2],5%
same,Population Membrane Permeable-Phenotype (%),[2],5%
same,Population Mitochondria Different-Phenotype (%),[2],18%
same,Population Mitotic Cells (%),[2],33%
same,Population Normal (%),[2],94%
same,Population Pyknosed Nuclei (%),[2],4%
same,Population Tubulin-Different-Phenotype (%),[2],13%
same,Total Cell Count,[2],82
same,Population Apoptotic (%),[3],87%
same,Population Fragmented Nuclei (%),[3],16%
same,Population Healthy Nuclei (%),[3],64%
same,Population Hoechst High Intensity Objects (%),[3],7%
same,Population Membrane Permeable-Phenotype (%),[3],37%
same,Population Mitochondria Different-Phenotype (%),[3],99%
same,Population Mitotic Cells (%),[3],12%
same,Population Normal (%),[3],92%
same,Population Pyknosed Nuclei (%),[3],19%
same,Population Tubulin-Different-Phenotype (%),[3],100%
same,Total Cell Count,[3],125
same,Population Apoptotic (%),[4],75%
same,Population Fragmented Nuclei (%),[4],7%
same,Population Healthy Nuclei (%),[4],79%
same,Population Hoechst High Intensity Objects (%),[4],11%
same,Population Membrane Permeable-Phenotype (%),[4],43%
same,Population Mitochondria Different-Phenotype (%),[4],98%
same,Population Mitotic Cells (%),[4],25%
same,Population Normal (%),[4],88%
same,Population Pyknosed Nuclei (%),[4],12%
same,Population Tubulin-Different-Phenotype (%),[4],96%
same,Total Cell Count,[4],67
same,Population Apoptotic (%),[5],9%
same,Population Fragmented Nuclei (%),[5],7%
same,Population Healthy Nuclei (%),[5],84%
same,Population Hoechst High Intensity Objects (%),[5],7%
same,Population Membrane Permeable-Phenotype (%),[5],3%
same,Population Mitochondria Different-Phenotype (%),[5],10%
same,Population Mitotic Cells (%),[5],90%
same,Population Normal (%),[5],92%
same,Population Pyknosed Nuclei (%),[5],7%
same,Population Tubulin-Different-Phenotype (%),[5],6%
same,Total Cell Count,[5],116
same,Population Apoptotic (%),[6],57%
same,Population Fragmented Nuclei (%),[6],3%
same,Population Healthy Nuclei (%),[6],87%
same,Population Hoechst High Intensity Objects (%),[6],2%
same,Population Membrane Permeable-Phenotype (%),[6],4%
same,Population Mitochondria Different-Phenotype (%),[6],20%
same,Population Mitotic Cells (%),[6],42%
same,Population Normal (%),[6],97%
same,Population Pyknosed Nuclei (%),[6],8%
same,Population Tubulin-Different-Phenotype (%),[6],11%
same,Total Cell Count,[6],81
same,Population Apoptotic (%),[7],94%
same,Population Fragmented Nuclei (%),[7],18%
same,Population Healthy Nuclei (%),[7],58%
same,Population Hoechst High Intensity Objects (%),[7],6%
same,Population Membrane Permeable-Phenotype (%),[7],55%
same,Population Mitochondria Different-Phenotype (%),[7],100%
same,Population Mitotic Cells (%),[7],5%
same,Population Normal (%),[7],93%
same,Population Pyknosed Nuclei (%),[7],22%
same,Total Cell Count,[7],155
same,Population Apoptotic (%),[8],83%
same,Population Fragmented Nuclei (%),[8],7%
same,Population Healthy Nuclei (%),[8],73%
same,Population Hoechst High Intensity Objects (%),[8],8%
same,Population Membrane Permeable-Phenotype (%),[8],65%
same,Population Mitochondria Different-Phenotype (%),[8],97%
same,Population Mitotic Cells (%),[8],16%
same,Population Normal (%),[8],91%
same,Population Pyknosed Nuclei (%),[8],19%
same,Population Tubulin-Different-Phenotype (%),[8],97%
same,Total Cell Count,[8],80
same,Population Apoptotic (%),[11],69%
same,Population Fragmented Nuclei (%),[11],6%
same,Population Healthy Nuclei (%),[11],87%
same,Population Hoechst High Intensity Objects (%),[11],4%
same,Population Mitochondria Different-Phenotype (%),[11],7%
same,Population Mitotic Cells (%),[11],30%
same,Population Normal (%),[11],95%
same,Population Pyknosed Nuclei (%),[11],5%
same,Population Tubulin-Different-Phenotype (%),[11],3%
same,Total Cell Count,[11],107
same,Population Apoptotic (%),[12],25%
same,Population Fragmented Nuclei (%),[12],4%
same,Population Healthy Nuclei (%),[12],88%
same,Population Hoechst High Intensity Objects (%),[12],3%
same,Population Membrane Permeable-Phenotype (%),[12],2%
same,Population Mitochondria Different-Phenotype (%),[12],12%
same,Population Mitotic Cells (%),[12],75%
same,Population Normal (%),[12],96%
same,Population Pyknosed Nuclei (%),[12],6%
same,Population Tubulin-Different-Phenotype (%),[12],9%
same,Total Cell Count,[12],74
same,Population Apoptotic (%),[9],89%
same,Population Fragmented Nuclei (%),[9],25%
same,Population Healthy Nuclei (%),[9],38%
same,Population Hoechst High Intensity Objects (%),[9],8%
same,Population Membrane Permeable-Phenotype (%),[9],60%
same,Population Mitochondria Different-Phenotype (%),[9],94%
same,Population Mitotic Cells (%),[9],10%
same,Population Normal (%),[9],91%
same,Population Pyknosed Nuclei (%),[9],36%
same,Population Tubulin-Different-Phenotype (%),[9],98%
same,Total Cell Count,[9],230
same,Population Apoptotic (%),[10],71%
same,Population Fragmented Nuclei (%),[10],17%
same,Population Healthy Nuclei (%),[10],60%
same,Population Hoechst High Intensity Objects (%),[10],11%
same,Population Membrane Permeable-Phenotype (%),[10],74%
same,Population Mitochondria Different-Phenotype (%),[10],97%
same,Population Mitotic Cells (%),[10],28%
same,Population Normal (%),[10],88%
same,Population Pyknosed Nuclei (%),[10],21%
same,Population Tubulin-Different-Phenotype (%),[10],97%
same,Total Cell Count,[10],130
